ChEMBL document CHEMBL1177730, “Bivalent diketopiperazine-based tropomysin receptor kinase C (TrkC) antagonists” (J Med Chem, 2010)
The source made the active and inactive calls. The rule behind the calls is not given here.

Experiments:
[1] = molecular target: NT-3 growth factor receptor (Homo sapiens) (UniProt Q16288); assay: Antagonist activity at human TrkC expressed in mouse NIH/3T3 cells assessed as inhibition of NT3-induced cytoprotection at 20 uM by MTT assay relative to NT3; format: functional, cell-based; conditions: NIH3T3
How it was run: (§1)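 Survival of NIH-3T3 cells expressing TrkA, TrkC or IGF-1R was measured by MTT in serum-free medium. Medium held the matching growth factor (NGF for TrkA, NT-3 for TrkC, IGF-1 for IGF-1R) at optimal 10 nM or sub-optimal 0.2 nM, ± compound at 20 μM. Survival was expressed relative to optimal growth factor-mediated survival (100%); average ± sd.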

[2] = molecular target: High affinity nerve growth factor receptor (Homo sapiens) (UniProt P04629); assay: Antagonist activity at human TrkA expressed in mouse NIH/3T3 assessed as inhibition of NGF-induced cytoprotection at 20 uM by MTT assay relative to NGF; format: functional, cell-based; conditions: NIH3T3; how it was run: as §1
[3] = molecular target: Insulin-like growth factor 1 receptor (Homo sapiens) (UniProt P08069); assay: Antagonist activity at human IGF1R expressed in mouse NIH/3T3 cells assessed as inhibition of IGF-induced cytoprotection at 20 uM by MTT assay relative to IGF; format: functional, cell-based; conditions: NIH3T3; how it was run: as §1
NIH3T3 = assay: Cytotoxicity against mouse NIH/3T3 cells by MTT assay; format: cell-based
[4] = molecular target: NT-3 growth factor receptor (Homo sapiens) (UniProt Q16288); assay: Antagonist activity at human TrkC expressed in mouse NIH/3T3 cells assessed as decrease in NT3-induced TrkC-pTyr level at 20 uM after 20 mins by Western blotting; format: functional, cell-based; design: scale not given: the % may be the effect or the level left; conditions: NIH3T3
How it was run: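 NIH3T3-TrkC cells were exposed to NT-3 (2 nM) ± compound (20 μM) for 20 min. Detergent lysates were Western blotted with anti-pTyr mAb 4G10 and anti-phospho-MAPK, then re-blotted for actin to normalise loading. Bands were quantified by densitometry.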

[5] = molecular target: High affinity nerve growth factor receptor (Homo sapiens) (UniProt P04629); assay: Antagonist activity at human TrkA expressed in mouse NIH/3T3 cells assessed as decrease in NGF-induced tyrosin phosphorylation at 20 uM after 20 mins by Western blotting; format: functional, cell-based; conditions: NIH3T3
[6] = molecular target: Insulin-like growth factor 1 receptor (Homo sapiens) (UniProt P08069); assay: Antagonist activity at human IGF1R expressed in mouse NIH/3T3 cells assessed as decrease in IGF-induced tyrosin phosphorylation at 20 uM after 20 mins by Western blotting; format: functional, cell-based; conditions: NIH3T3
[7] = molecular target: NT-3 growth factor receptor (Homo sapiens) (UniProt Q16288); assay: Binding affinity at human TrkC expressed in mouse NIH/3T3 cells by FACS analysis; format: cell-based; conditions: NIH3T3
How it was run: (§2)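 Stably transfected NIH-3T3 cells expressing the indicated receptor were incubated at 4 °C with biotin-tagged ligand (50 μM), then with fluorescein-avidin. After washing, cells were analysed by flow cytometry. Background mean channel fluorescence of NIH-IGF-1R cells was subtracted to give specific binding. Mean ± SEM, n = 3 independent experiments.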

[8] = molecular target: High affinity nerve growth factor receptor (Homo sapiens) (UniProt P04629); assay: Binding affinity to human TrkA expressed in mouse NIH/3T3 cells by FACS analysis; format: cell-based; conditions: NIH3T3; how it was run: as §2
[9] = molecular target: Insulin-like growth factor 1 receptor (Homo sapiens) (UniProt P08069); assay: Binding affinity to human IGF1R expressed in mouse NIH/3T3 cells by FACS analysis; format: cell-based; conditions: NIH3T3
[10] = molecular target: Tumor necrosis factor receptor superfamily member 16 (p75NTR, NGFR) (Homo sapiens) (UniProt P08138); assay: Binding affinity to human p75 expressed in mouse NIH/3T3 cells by FACS analysis; conditions: NIH3T3
Sequence of Tumor necrosis factor receptor superfamily member 16 (p75NTR, NGFR) (Homo sapiens) (P08138 whole entry, looked up): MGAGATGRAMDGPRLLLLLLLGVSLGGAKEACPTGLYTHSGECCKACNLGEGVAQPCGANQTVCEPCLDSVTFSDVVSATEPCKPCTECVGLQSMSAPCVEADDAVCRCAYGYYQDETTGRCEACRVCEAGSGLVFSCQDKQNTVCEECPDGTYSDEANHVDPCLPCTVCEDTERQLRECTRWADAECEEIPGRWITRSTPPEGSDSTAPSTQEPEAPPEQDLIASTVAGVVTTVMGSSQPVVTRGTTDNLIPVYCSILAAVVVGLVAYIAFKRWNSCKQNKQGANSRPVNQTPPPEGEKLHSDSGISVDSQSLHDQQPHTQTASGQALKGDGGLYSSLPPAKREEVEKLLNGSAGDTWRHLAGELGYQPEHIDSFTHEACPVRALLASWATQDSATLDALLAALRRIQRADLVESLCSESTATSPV

Sequence of High affinity nerve growth factor receptor (Homo sapiens) (P04629 33-796 limits assumed): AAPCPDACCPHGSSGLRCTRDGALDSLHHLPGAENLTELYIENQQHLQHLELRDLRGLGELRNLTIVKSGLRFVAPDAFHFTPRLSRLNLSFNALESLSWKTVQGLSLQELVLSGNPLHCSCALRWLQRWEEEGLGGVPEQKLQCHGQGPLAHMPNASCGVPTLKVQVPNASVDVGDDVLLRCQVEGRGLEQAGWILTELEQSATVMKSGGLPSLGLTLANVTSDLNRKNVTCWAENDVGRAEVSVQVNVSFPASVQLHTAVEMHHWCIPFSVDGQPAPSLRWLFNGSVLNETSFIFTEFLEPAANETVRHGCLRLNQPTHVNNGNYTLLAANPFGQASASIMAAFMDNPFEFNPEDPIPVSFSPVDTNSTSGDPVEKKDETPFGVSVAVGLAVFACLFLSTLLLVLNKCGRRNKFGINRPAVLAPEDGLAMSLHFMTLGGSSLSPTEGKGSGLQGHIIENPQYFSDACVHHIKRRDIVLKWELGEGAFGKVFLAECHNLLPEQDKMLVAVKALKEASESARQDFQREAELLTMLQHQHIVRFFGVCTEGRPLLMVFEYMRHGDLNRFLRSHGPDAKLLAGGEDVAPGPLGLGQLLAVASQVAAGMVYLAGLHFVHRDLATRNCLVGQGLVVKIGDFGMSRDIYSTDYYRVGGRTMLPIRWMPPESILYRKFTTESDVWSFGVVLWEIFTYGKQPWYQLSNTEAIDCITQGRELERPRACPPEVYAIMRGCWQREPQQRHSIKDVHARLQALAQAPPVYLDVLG
Sequence of Insulin-like growth factor 1 receptor (Homo sapiens) (P08069 31-736 limits assumed): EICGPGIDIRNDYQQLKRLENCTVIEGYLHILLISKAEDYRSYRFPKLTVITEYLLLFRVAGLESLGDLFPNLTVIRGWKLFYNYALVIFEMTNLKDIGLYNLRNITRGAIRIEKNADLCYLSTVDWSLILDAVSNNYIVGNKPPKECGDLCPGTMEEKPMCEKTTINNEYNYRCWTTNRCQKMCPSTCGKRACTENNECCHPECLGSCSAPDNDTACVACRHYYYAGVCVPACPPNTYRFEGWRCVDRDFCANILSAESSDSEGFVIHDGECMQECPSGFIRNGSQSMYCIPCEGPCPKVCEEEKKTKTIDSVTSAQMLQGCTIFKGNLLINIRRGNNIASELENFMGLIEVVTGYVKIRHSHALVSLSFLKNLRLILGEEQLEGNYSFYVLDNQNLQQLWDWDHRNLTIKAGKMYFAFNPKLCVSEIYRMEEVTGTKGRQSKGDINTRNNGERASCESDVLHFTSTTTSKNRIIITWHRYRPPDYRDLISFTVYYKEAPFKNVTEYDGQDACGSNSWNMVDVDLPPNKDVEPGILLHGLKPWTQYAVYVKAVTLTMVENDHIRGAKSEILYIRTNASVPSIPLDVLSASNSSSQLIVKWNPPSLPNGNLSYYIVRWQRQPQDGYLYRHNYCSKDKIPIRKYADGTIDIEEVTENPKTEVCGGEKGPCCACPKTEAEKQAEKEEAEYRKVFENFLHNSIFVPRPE
Sequence of Insulin-like growth factor 1 receptor (Homo sapiens) (P08069 741-1367 limits assumed): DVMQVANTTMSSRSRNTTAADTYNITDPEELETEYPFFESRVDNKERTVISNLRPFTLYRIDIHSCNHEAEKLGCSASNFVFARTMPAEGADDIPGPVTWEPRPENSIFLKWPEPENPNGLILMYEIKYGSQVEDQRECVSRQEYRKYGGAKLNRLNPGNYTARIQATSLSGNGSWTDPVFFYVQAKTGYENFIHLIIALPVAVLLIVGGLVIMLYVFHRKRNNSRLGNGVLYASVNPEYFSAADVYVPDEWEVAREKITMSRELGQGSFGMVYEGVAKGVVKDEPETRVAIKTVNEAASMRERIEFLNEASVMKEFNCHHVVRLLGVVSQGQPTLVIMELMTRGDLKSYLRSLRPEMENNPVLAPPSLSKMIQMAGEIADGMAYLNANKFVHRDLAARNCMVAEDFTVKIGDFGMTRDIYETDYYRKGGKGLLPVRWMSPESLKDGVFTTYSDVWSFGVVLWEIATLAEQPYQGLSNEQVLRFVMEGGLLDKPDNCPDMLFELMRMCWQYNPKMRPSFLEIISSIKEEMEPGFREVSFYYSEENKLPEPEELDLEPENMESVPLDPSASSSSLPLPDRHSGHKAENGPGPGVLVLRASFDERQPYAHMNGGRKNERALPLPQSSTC
Sequence of NT-3 growth factor receptor (Homo sapiens) (Q16288 32-839 limits assumed): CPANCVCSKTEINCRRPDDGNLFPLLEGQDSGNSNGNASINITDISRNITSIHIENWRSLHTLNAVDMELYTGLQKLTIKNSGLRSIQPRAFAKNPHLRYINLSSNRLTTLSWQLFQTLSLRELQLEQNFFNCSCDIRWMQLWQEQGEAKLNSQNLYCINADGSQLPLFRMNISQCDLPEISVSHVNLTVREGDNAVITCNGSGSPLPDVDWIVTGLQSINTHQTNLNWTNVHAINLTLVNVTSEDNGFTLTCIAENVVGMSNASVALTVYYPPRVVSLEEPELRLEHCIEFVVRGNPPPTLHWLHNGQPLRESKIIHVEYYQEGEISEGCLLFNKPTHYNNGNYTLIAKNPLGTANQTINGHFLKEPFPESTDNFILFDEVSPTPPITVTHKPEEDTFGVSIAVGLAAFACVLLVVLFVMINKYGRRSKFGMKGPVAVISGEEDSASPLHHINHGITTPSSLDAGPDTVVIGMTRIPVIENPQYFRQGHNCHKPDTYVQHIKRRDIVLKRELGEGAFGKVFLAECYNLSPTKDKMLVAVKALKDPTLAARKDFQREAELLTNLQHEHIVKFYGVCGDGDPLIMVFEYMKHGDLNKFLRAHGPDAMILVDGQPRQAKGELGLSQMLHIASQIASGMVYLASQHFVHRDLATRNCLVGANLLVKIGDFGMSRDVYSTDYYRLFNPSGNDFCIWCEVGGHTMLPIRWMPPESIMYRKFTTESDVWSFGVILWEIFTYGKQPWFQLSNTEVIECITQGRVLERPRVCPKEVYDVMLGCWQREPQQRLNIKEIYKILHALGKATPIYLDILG

CN1C(=O)CN([C@@H](CCCCN)C(=O)NCCCCCCCCCCC(=O)N2CCN(c3nc(NCCCC[C@@H]4SC[C@@H]5NC(=O)N[C@@H]54)nc(N4CCN(C(=O)[C@H](CCCCN)N5CC(=O)N(C)[C@@H](CCC(=O)O)C5=O)CC4)n3)CC2)C(=O)[C@@H]1CCC(=O)O was tested, and the inhibition [1] was 30%, the inhibition [2] was “inactive” and the inhibition [3] was “inactive”. For the same compound, the Activity (NIH3T3) was “Non-toxic”, the Activity [4] was 40% and the Activity [5] was “inactive”. For the same compound, the Activity [6] was “inactive”, the Activity [7] was “Active” and the Activity [8] was “inactive”. For the same compound, the Activity [9] was “inactive” and the Activity [10] was “inactive”.
